Measurements reported in ChEMBL document CHEMBL3813596, “Conformational Constraint of the Glycerol Moiety of Lysophosphatidylserine Affords Compounds with Receptor Subtype Selectivity” (J Med Chem, 2016).
Calls of active or inactive are those of the source. The rule behind the calls is not given here.

Assays:
[1] = molecular target: Probable G-protein coupled receptor 174 (Mus musculus) (UniProt Q3U507); assay: Agonist activity at mouse GPR174 expressed in HEK293FT cells after 1.5 hrs by alkaline phosphatase tagged-TGFalpha shedding assay; assay type: cell-based
Probable G-protein coupled receptor 174 (Mus musculus), sequence (Q3U507 whole entry): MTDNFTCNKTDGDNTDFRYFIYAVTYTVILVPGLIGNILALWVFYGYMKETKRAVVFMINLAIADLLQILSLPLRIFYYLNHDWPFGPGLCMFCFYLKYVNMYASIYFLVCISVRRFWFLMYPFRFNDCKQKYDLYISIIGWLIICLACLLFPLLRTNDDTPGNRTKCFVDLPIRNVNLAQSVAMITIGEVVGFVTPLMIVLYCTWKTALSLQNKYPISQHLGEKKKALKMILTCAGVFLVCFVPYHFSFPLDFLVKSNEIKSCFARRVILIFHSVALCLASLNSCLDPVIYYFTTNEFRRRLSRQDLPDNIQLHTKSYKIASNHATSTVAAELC
Summary of the method: (§1)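 Transient transfection of HEK293 cells with AP-TGFα plus the mouse receptor. For GPR34, HEK293A cells also got a chimeric Gαq/i1 subunit; P2Y10 was run in HEK293A and GPR174 in HEK293FT. Cells were seeded 24 h post-transfection in 5 mM HEPES (pH 7.4) HBSS onto serial 3.2-fold compound dilutions (top final 32 μM or lower, limited by mock-cell signal). Ki16425 was present, and incubation ran 1.5 h.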

[2] = molecular target: Probable G-protein coupled receptor 34 (Mus musculus) (UniProt Q9R1K6); assay: Intrinsic activity at mouse GPR34 expressed in HEK293A cells cotransfected with chimeric Galphaq/il after 1.5 hrs by alkaline phosphatase tagged-TGFalpha shedding assay relative to O-(Hydroxy(((2R,3R)-2-(((3-(2-((3-phenoxybenzyl)oxy)phenyl)-propanoyl)oxy)methyl)tetrahydro-2H-pyran-3-yl)oxy)phosphoryl)-L-serine; assay type: cell-based; conditions: HEK293-A
Probable G-protein coupled receptor 34 (Mus musculus), sequence (Q9R1K6 whole entry): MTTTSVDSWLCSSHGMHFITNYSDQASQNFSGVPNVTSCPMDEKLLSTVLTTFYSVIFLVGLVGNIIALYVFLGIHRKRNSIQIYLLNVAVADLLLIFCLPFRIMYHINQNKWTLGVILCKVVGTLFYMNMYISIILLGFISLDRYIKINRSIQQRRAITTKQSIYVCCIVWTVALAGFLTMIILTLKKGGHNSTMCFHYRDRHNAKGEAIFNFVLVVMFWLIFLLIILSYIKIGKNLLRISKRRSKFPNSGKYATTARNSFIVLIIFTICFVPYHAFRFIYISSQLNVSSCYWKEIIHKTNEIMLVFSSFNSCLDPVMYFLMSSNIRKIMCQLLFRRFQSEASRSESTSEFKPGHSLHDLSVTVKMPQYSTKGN
Summary of the method: (§2)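 It is a dimensionless estimate of agonist activity. The GPR34 assay used HEK293A cells with chimeric Gαq/i1 and a 1.5 h incubation; the P2Y10 assay used HEK293A cells.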

[3] = molecular target: Putative P2Y purinoceptor 10 (Mus musculus, UniProt Q8BFU7); assay: (§3) Agonist activity at mouse P2Y10 receptor expressed in HEK293A cells after 1.5 hrs by alkaline phosphatase tagged-TGFalpha shedding assay; assay type: cell-based, HEK293-A; summary of the method: as §1
Putative P2Y purinoceptor 10, sequence (Q8BFU7 whole entry): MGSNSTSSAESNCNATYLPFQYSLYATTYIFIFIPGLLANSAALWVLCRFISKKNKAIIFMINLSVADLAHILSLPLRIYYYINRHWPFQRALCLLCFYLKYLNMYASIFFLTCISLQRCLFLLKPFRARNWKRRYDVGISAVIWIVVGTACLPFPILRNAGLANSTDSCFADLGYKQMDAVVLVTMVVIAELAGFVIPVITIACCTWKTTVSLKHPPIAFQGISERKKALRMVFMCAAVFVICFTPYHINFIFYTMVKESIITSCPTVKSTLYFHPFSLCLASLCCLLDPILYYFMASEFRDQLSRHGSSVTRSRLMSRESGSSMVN

[4] = molecular target: Putative P2Y purinoceptor 10 (Mus musculus) (UniProt Q8BFU7); assay: as §3; assay type: cell-based; conditions: HEK293-A; summary of the method: as §1
Putative P2Y purinoceptor 10 (Mus musculus), sequence (Q8BFU7 whole entry): as above

[5] = molecular target: Putative P2Y purinoceptor 10 (Mus musculus) (UniProt Q8BFU7); assay: Intrinsic activity at mouse P2Y10 receptor expressed in HEK293A cells after 1.5 hrs by alkaline phosphatase tagged-TGFalpha shedding assay relative to diF-C3-ph-o-O-C11; assay type: cell-based; conditions: HEK293-A; summary of the method: as §2
[6] = molecular target: Probable G-protein coupled receptor 34 (Mus musculus) (UniProt Q9R1K6); assay: (§4) Agonist activity at mouse GPR34 expressed in HEK293A cells cotransfected with chimeric Galphaq/il after 1.5 hrs by alkaline phosphatase tagged-TGFalpha shedding assay; assay type: cell-based; conditions: HEK293-A
[7] = molecular target: Probable G-protein coupled receptor 34 (Mus musculus, UniProt Q9R1K6); assay: as §4; assay type: cell-based, HEK293-A
Probable G-protein coupled receptor 34, sequence (Q9R1K6 whole entry): as the sequence (Q9R1K6 whole entry) above

[8] = molecular target: Putative P2Y purinoceptor 10 (Mus musculus) (UniProt Q8BFU7); assay: Agonist activity at mouse P2Y10 receptor expressed in rat McA-RH7777 cells assessed as induction of actin stress fiber formation at 100 nM after 30 mins by Alexa fluor 594-labelled phalloidin/DAPI staining based fluorescence microscopy; assay type: cell-based
Summary of the method: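 McA-RH7777 rat hepatoma cells stably expressing mouse P2Y10, or mock-infected, seeded on collagen I at 2.5 × 10^4 cells/well, grown 24 h in 10% FBS DMEM. Serum-starved 1 h in 0.01% BSA DMEM, stimulated 30 min. Fixed in 4% paraformaldehyde, Triton X-100 permeabilised, stained 1 h with Alexa 594-phalloidin (1.5 μg/mL) and DAPI (1 μg/mL). Scored by fluorescence imaging.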

| Activity [1] | Intrinsic activity [2] | EC50 ([3]; read-out: EC50) [µM] | Emax [4] | Intrinsic activity [5] | Emax [6] | EC50 ([7]; read-out: EC50) [µM] | EC50 ([7]; hek293-a) | EC50 ([3]; hek293-a) | pEC50 [6] | SMILES | Activity [8] |
| --- | --- | --- | --- | --- | --- | --- | --- | --- | --- | --- | --- |
| inactive | inactive | > 1 | inactive | inactive | inactive | > 1 |  |  |  | N[C@@H](COP(=O)(O)OC[C@H]1OCCC[C@@H]1OC(=O)CCc1ccccc1OCc1cccc(Oc2ccccc2)c1)C(=O)O |  |
|  |  | > 1 | inactive | inactive |  |  | Not Active |  |  | N[C@@H](COP(=O)(O)OC[C@H]1OCCC[C@H]1OC(=O)CCc1cccc(OCc2cccc(Oc3ccccc3)c2)c1)C(=O)O |  |
|  | 0.25 | 0.33 | 11.5% | 0.0053 | 11.7% | 0.46 |  |  |  | N[C@@H](COP(=O)(O)O[C@H]1C=CCO[C@@H]1COC(=O)CCc1ccccc1OCc1cccc(Oc2ccccc2)c1)C(=O)O |  |
|  | 0.2 | > 1 | inactive | inactive | 12.4% | 0.6 |  |  |  | N[C@@H](COP(=O)(O)O[C@@H]1C=CCO[C@@H]1COC(=O)CCc1ccccc1OCc1cccc(Oc2ccccc2)c1)C(=O)O |  |
|  | inactive | > 1 | inactive | inactive | inactive | > 1 |  |  |  | N[C@@H](COP(=O)(O)OC[C@H]1OCCC[C@H]1OC(=O)CCc1ccc(OCc2cccc(Oc3ccccc3)c2)cc1)C(=O)O |  |
| inactive | 0.24 | > 1 | inactive | inactive | 9.8% | 0.34 |  |  |  | N[C@@H](COP(=O)(O)O[C@H]1CCCO[C@@H]1COC(=O)CCc1ccccc1OCc1cccc(Oc2ccccc2)c1)C(=O)O |  |
|  | 0.86 | > 1 | inactive | inactive | 16.5% | 0.18 |  |  |  | N[C@@H](COP(=O)(O)OC[C@H]1OCC=C[C@H]1OC(=O)CCc1ccccc1OCc1cccc(Oc2ccccc2)c1)C(=O)O |  |
|  | inactive | > 1 | inactive | inactive | inactive | > 1 |  |  |  | N[C@@H](COP(=O)(O)OC[C@H]1OCC=C[C@@H]1OC(=O)CCc1ccccc1OCc1cccc(Oc2ccccc2)c1)C(=O)O |  |
| inactive | 0.41 | 0.47 | 10.6% | 0.0038 | 5.2% | 0.11 |  |  |  | CCCCCCCCCCCOc1ccccc1CCC(=O)OC[C@H]1OCCC[C@H]1OP(=O)(O)OC[C@H](N)C(=O)O |  |
|  |  | > 1 | inactive | inactive |  |  | Not Active |  |  | N[C@@H](COP(=O)(O)O[C@@H]1CCCO[C@@H]1COC(=O)CCc1ccc(OCc2cccc(Oc3ccccc3)c2)cc1)C(=O)O |  |
| inactive | 0.082 | 0.61 | 7.5% | 0.002 | 5.3% | 0.64 |  |  |  | CCCCCCCCCCCOc1ccccc1CCC(=O)OC[C@H]1OCCC[C@@H]1OP(=O)(O)OC[C@H](N)C(=O)O |  |
|  | inactive | > 1 | inactive | inactive | inactive | > 1 |  |  |  | N[C@@H](COP(=O)(O)O[C@@H]1CCCO[C@@H]1COC(=O)CCc1cccc(OCc2cccc(Oc3ccccc3)c2)c1)C(=O)O |  |

Second part, the compound before the results:

| SMILES | Activity [1] | Intrinsic activity [2] | EC50 ([3]; read-out: EC50) [µM] | Emax [4] | Intrinsic activity [5] | Emax [6] | EC50 ([7]; read-out: EC50) [µM] | EC50 ([7]; hek293-a) | EC50 ([3]; hek293-a) | pEC50 [6] | Activity [8] |
| --- | --- | --- | --- | --- | --- | --- | --- | --- | --- | --- | --- |
| CCCCCCCCCCCOc1ccccc1CCC(=O)OCc1ccccc1OP(=O)(O)OC[C@H](N)C(=O)O |  | 0.2 | 0.045 | 5.8% | 0.02 | 5.9% | 0.7 |  |  |  | Active |
| CCCCCCCCCCCOc1ccccc1CCC(=O)O[C@@H]1C=CCO[C@@H]1COP(=O)(O)OCC(N)C(=O)O (single isomer, unassigned) |  | inactive | > 1 | inactive | inactive | inactive | > 1 |  |  |  |  |
| CCCCCCCC/C=C\CCCCCCCC(=O)O[C@H]1CCCO[C@@H]1COP(=O)(O)OC[C@H](N)C(=O)O | inactive |  |  |  |  |  |  | Not Active | Not Active |  |  |
| CCCCCCCCCCCOc1ccccc1CCC(=O)OC[C@H]1OCC=C[C@H]1OP(=O)(O)OC[C@H](N)C(=O)O |  |  | 0.042 | 12.4% | 0.05 |  | 0.51 |  |  |  | Active |
| CCCCCCCC/C=C\CCCCCCCC(=O)O[C@@H]1CCCO[C@@H]1COP(=O)(O)OC[C@H](N)C(=O)O | inactive |  | > 1 |  |  |  | > 1 |  |  |  |  |
| CCCCCCCC/C=C\CCCCCCCC(=O)OC[C@@H]1OCC=C[C@@H]1OP(=O)(O)OC[C@@H](N)C(=O)O (single isomer, unassigned) |  | inactive | > 1 | inactive | inactive | inactive | > 1 |  |  |  |  |
| CCCCCCCCCCCOc1ccccc1CCC(=O)O[C@H]1CCCO[C@@H]1COP(=O)(O)OCC(N)C(=O)O (single isomer, unassigned) | inactive | inactive | 0.29 | 7.2% | 0.0098 | < 3% |  | Not Active |  | inactive |  |
| CCCCCCCC/C=C\CCCCCCCC(=O)OC[C@@H]1OCC=C[C@H]1OP(=O)(O)OC[C@@H](N)C(=O)O (single isomer, unassigned) |  | inactive | 0.45 | 11.5% | 0.004 | inactive | > 1 |  |  |  |  |
| CCCCCCCC/C=C\CCCCCCCC(=O)O[C@H]1C=CCO[C@@H]1COP(=O)(O)OC[C@H](N)C(=O)O |  |  | > 1 | inactive | inactive |  |  | Not Active |  |  |  |
| CCCCCCCCCCCOc1ccccc1CCC(=O)O[C@@H]1CCCO[C@@H]1COP(=O)(O)OCC(N)C(=O)O (single isomer, unassigned) | inactive | inactive | > 1 | inactive | inactive | inactive | > 1 |  |  |  |  |
| CCCCCCCC/C=C\CCCCCCCC(=O)OC[C@@H]1OCCC[C@H]1OP(=O)(O)OC[C@@H](N)C(=O)O (single isomer, unassigned) | inactive | 1.03 | 0.45 |  |  | 8.7% | 0.1 |  |  |  |  |
| CCCCCCCC/C=C\CCCCCCCC(=O)O[C@@H]1C=CCO[C@@H]1COP(=O)(O)OC[C@H](N)C(=O)O |  |  | > 1 | inactive | inactive |  | 0.56 |  |  |  |  |
| CCCCCCCCCCCOc1ccccc1CCC(=O)OCc1ccc(OP(=O)(O)OC[C@H](N)C(=O)O)cc1 |  |  | > 1 | inactive | inactive |  |  | Not Active |  |  | inactive |
| CCCCCCCC/C=C\CCCCCCCC(=O)OC[C@@H]1OCCC[C@@H]1OP(=O)(O)OC[C@@H](N)C(=O)O (single isomer, unassigned) | inactive | 0.53 |  |  |  | 11.1% | 0.21 |  | Not Active |  |  |
| CCCCCCCCCCCOc1ccccc1CCC(=O)O[C@H]1C=CCO[C@@H]1COP(=O)(O)OCC(N)C(=O)O (single isomer, unassigned) |  | inactive | > 1 | inactive | inactive | inactive |  | Not Active |  | inactive |  |
| CCCCCCCCCCCOc1ccccc1CCC(=O)OC[C@H]1OCC=C[C@@H]1OP(=O)(O)OC[C@H](N)C(=O)O |  |  | 0.017 | 7.6% | 0.071 |  |  | Not Active |  |  | Active |
| CCCCCCCCCCCOc1ccccc1CCC(=O)OCc1cccc(OP(=O)(O)OC[C@H](N)C(=O)O)c1 |  |  | 0.0067 | 10.8% | 0.23 |  |  | Not Active |  |  | Active |
| CCCCCCCC/C=C\CCCCCCCC(=O)OC[C@@H](O)COP(=O)(O)OC[C@H](N)C(=O)O |  | 0.33 | 0.025 | 12.5% | 0.073 | 9.5% |  |  |  |  | Active |
